Data as given in ChEMBL document CHEMBL4387788, “Brominated Azaphilones from the Sponge-Associated Fungus Penicillium canescens Strain 4.14.6a” (J Nat Prod, 2019).
pIC50: −log10 of the molar value.

What was measured:
A2780 = assay: Cytotoxicity against human A2780 cells assessed as reduction in cell viability incubated for 72 hrs by MTT assay; format: functional, cell-based; details: A2780, 72 h
Procedure, shortened: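 A2780 human ovarian cancer cells were seeded at 9500 cells/well and, after 24 h, exposed to 3.6-fold serial dilutions of compound for 72 h. MTT (5 mg/mL in PBS) was added, and the formazan was dissolved in DMSO. Absorbance was read at 544 and 690 nm. Cisplatin was the positive control and 0.9% sodium chloride the negative control.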

L5178Y = assay: Cytotoxicity against mouse L5178Y cells assessed as reduction in cell viability incubated for 72 hrs by MTT assay; format: functional, cell-based
Procedure, shortened: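 MTT assay on L5178Y mouse lymphoma cells. Kahalalide F was the positive control; 0.1% ethylene glycol monomethyl ether in DMSO was the negative control.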

SMILES | pIC50 (A2780) | pIC50 (L5178Y)
COc1cc(O)c2c(=O)c3c(C)cc(O)cc3oc2c1 | < 5.00 | < 5.00
COC1=CC(=O)C[C@@H](C)[C@]12Oc1cc(OC)cc(OC)c1C2=O | < 5.00 | < 5.00
COc1cc(O)c(C(=O)c2c(C)cc(O)cc2OC)c(O)c1 | < 5.00 | < 5.00
COc1cc(O)c(C(=O)c2c(C)cc(O)cc2OC)c(O)c1Cl | < 5.00 | < 5.00
COC(=O)Cc1cc(OC)cc(O)c1C(C)=O | < 5.00 | < 5.00
COC(=O)c1c(O)cc(OC)c(Cl)c1Oc1c(C)cc(O)cc1OC | < 5.00 | < 5.00
COc1cc(O)cc(C)c1C(=O)c1c(O)c(Cl)c(OC)c(Cl)c1O | < 5.00 | < 5.00
COc1cc(C[C@]23COC(/C=C/C=C/C=C/C(=O)O)=CC2=C(Br)C(=O)[C@](C)(OC(=O)C[C@H](O)C[C@@H](C)O)C3=O)c(C(C)=O)c(O)c1O | 4.43 | 4.86
COC(=O)Cc1cc(O)cc(O)c1C(C)=O | < 5.00 | < 5.00
COC(=O)c1c(O)cc(OC)c(Cl)c1Oc1c(C)cc(OC)cc1OC | < 5.00 | < 5.00
COc1cc(C[C@]23COC(/C=C/C=C/C=C/C(=O)O)=CC2=C(Br)C(=O)[C@@](C)(OC(=O)C[C@H](O)C[C@@H](C)O)C3=O)c(C(C)=O)c(O)c1O | 5.57 | 5.05
COC(=O)[C@@]12C(O)=C(C)C(=O)[C@]1(C)C(C)=C[C@H]1[C@]34CC[C@H](OC(C)=O)C(C)(C)[C@H]3[C@H](C[C@@]12C)OC4=O | < 5.00 | < 5.00
CC1(C)C=Cc2cc3c(cc2O1)c(C[C@@H]1NC(=O)C2=CCCN2C1=O)c1n3C=CC1(C)C | < 5.00 | < 5.00
C/C=C1\NC(=O)[C@H](Cc2ccccc2)NC(=O)[C@@H](C(C)C)NC(=O)[C@@H]([C@@H](C)CC)NC(=O)[C@H](NC(=O)[C@H](NC(=O)[C@H](CCCN)NC(=O)[C@H]2CCCN2C(=O)[C@H](NC(=O)[C@@H](NC(=O)[C@@H](NC(=O)[C@H](NC(=O)CCCC(C)C)C(C)C)[C@@H](C)O)C(C)C)C(C)C)[C@@H](C)CC)[C@@H](C)OC(=O)[C@H](C(C)C)NC1=O | – | 5.37
COC1=CC(=O)C[C@@H](C)[C@]12Oc1c(Cl)c(OC)cc(OC)c1C2=O [GRISEOFULVIN] | < 5.00 | < 5.00
Cc1cc(O)cc2oc3cc(O)cc(O)c3c(=O)c12 [NORLICHEXANTHONE] | < 5.00 | < 5.00
C=C(C)C1(O)OC(=O)C=C1OC (stereo not drawn) [PENICILLIC ACID] | < 5.00 | 5.05
